Measurements reported in ChEMBL document CHEMBL5058577, “EUbOPEN Chemogenomics Library 2 (Multiplex)” (2022).

System: HEK-293T
Test: Multiplex assay against HEK293T
Type: toxicity, cell-based
Conditions: human
Procedure, shortened: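 Phenotypes for tubulin, mitochondrial mass and membrane permeability are expressed as per cents of healthy-nucleus cells. Cells were stained live at seeding with Hoechst33342, BioTracker Green Microtubule Cytoskeleton Dye, MitoTracker Red and Annexin V Alexa Fluor 680, then imaged after compound addition on a CQ1 microscope at 37°C and 5% CO2. Machine-learning gating in CellPathfinder separated Hoechst high-intensity objects from normal cells, divided normal cells by nuclear state (healthy, pyknosed, fragmented) and divided pyknosed cells into mitotic or apoptotic.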

[1] = 12 h, 1 µM, compound concentration 1 uM, replicate 1
[2] = 12 h, 1 µM, compound concentration 1 uM, replicate 2
[3] = 12 h, 10 µM, compound concentration 10 uM, replicate 1
[4] = 12 h, 10 µM, compound concentration 10 uM, replicate 2
[5] = 24 h, 1 µM, compound concentration 1 uM, replicate 1
[6] = 24 h, 1 µM, compound concentration 1 uM, replicate 2
[7] = 24 h, 10 µM, compound concentration 10 uM, replicate 1
[8] = 24 h, 10 µM, compound concentration 10 uM, replicate 2
[9] = 48 h, 1 µM, compound concentration 1 uM, replicate 1
[10] = 48 h, 1 µM, compound concentration 1 uM, replicate 2
[11] = 48 h, 10 µM, compound concentration 10 uM, replicate 1
[12] = 48 h, 10 µM, compound concentration 10 uM, replicate 2

Structure (SMILES): CC(C)(C)c1ccc(CSc2cnn(C(C)(C)C)c(=O)c2Cl)cc1 [PYRIDABEN]
- Population Apoptotic (%) [1]: 51%
- Population Fragmented Nuclei (%) [1]: 7%
- Population Healthy Nuclei (%) [1]: 78%
- Population Hoechst High Intensity Objects (%) [1]: 12%
- Population Membrane Permeable-Phenotype (%) [1]: 0%
- Population Mitochondria Different-Phenotype (%) [1]: 51%
- Population Mitotic Cells (%) [1]: 48%
- Population Normal (%) [1]: 87%
- Population Pyknosed Nuclei (%) [1]: 14%
- Population Tubulin-Different-Phenotype (%) [1]: 34%
- Total Cell Count [1]: 299
- Population Apoptotic (%) [2]: 28%
- Population Fragmented Nuclei (%) [2]: 6%
- Population Healthy Nuclei (%) [2]: 83%
- Population Hoechst High Intensity Objects (%) [2]: 8%
- Population Mitochondria Different-Phenotype (%) [2]: 63%
- Population Mitotic Cells (%) [2]: 71%
- Population Normal (%) [2]: 91%
- Population Pyknosed Nuclei (%) [2]: 10%
- Population Tubulin-Different-Phenotype (%) [2]: 30%
- Total Cell Count [2]: 306
- Population Apoptotic (%) [3]: 56%
- Population Fragmented Nuclei (%) [3]: 6%
- Population Healthy Nuclei (%) [3]: 77%
- Population Hoechst High Intensity Objects (%) [3]: 11%
- Population Membrane Permeable-Phenotype (%) [3]: 0%
- Population Mitochondria Different-Phenotype (%) [3]: 75%
- Population Mitotic Cells (%) [3]: 44%
- Population Normal (%) [3]: 88%
- Population Pyknosed Nuclei (%) [3]: 15%
- Population Tubulin-Different-Phenotype (%) [3]: 55%
- Total Cell Count [3]: 359
- Population Apoptotic (%) [4]: 62%
- Population Fragmented Nuclei (%) [4]: 8%
- Population Healthy Nuclei (%) [4]: 74%
- Population Hoechst High Intensity Objects (%) [4]: 17%
- Population Mitochondria Different-Phenotype (%) [4]: 81%
- Population Mitotic Cells (%) [4]: 37%
- Population Normal (%) [4]: 82%
- Population Pyknosed Nuclei (%) [4]: 16%
- Population Tubulin-Different-Phenotype (%) [4]: 38%
- Total Cell Count [4]: 236
- Population Apoptotic (%) [5]: 33%
- Population Fragmented Nuclei (%) [5]: 7%
- Population Healthy Nuclei (%) [5]: 80%
- Population Hoechst High Intensity Objects (%) [5]: 9%
- Population Membrane Permeable-Phenotype (%) [5]: 0%
- Population Mitochondria Different-Phenotype (%) [5]: 37%
- Population Mitotic Cells (%) [5]: 66%
- Population Normal (%) [5]: 90%
- Population Pyknosed Nuclei (%) [5]: 11%
- Population Tubulin-Different-Phenotype (%) [5]: 27%
- Total Cell Count [5]: 373
- Population Apoptotic (%) [6]: 35%
- Population Healthy Nuclei (%) [6]: 83%
- Population Hoechst High Intensity Objects (%) [6]: 8%
- Population Mitochondria Different-Phenotype (%) [6]: 43%
- Population Mitotic Cells (%) [6]: 64%
- Population Normal (%) [6]: 91%
- Population Pyknosed Nuclei (%) [6]: 8%
- Population Tubulin-Different-Phenotype (%) [6]: 22%
- Total Cell Count [6]: 370
- Population Apoptotic (%) [7]: 44%
- Population Fragmented Nuclei (%) [7]: 7%
- Population Healthy Nuclei (%) [7]: 79%
- Population Hoechst High Intensity Objects (%) [7]: 10%
- Population Membrane Permeable-Phenotype (%) [7]: 0%
- Population Mitochondria Different-Phenotype (%) [7]: 68%
- Population Mitotic Cells (%) [7]: 55%
- Population Normal (%) [7]: 89%
- Population Pyknosed Nuclei (%) [7]: 12%
- Population Tubulin-Different-Phenotype (%) [7]: 52%
- Total Cell Count [7]: 386
- Population Apoptotic (%) [8]: 46%
- Population Fragmented Nuclei (%) [8]: 8%
- Population Healthy Nuclei (%) [8]: 70%
- Population Hoechst High Intensity Objects (%) [8]: 23%
- Population Mitochondria Different-Phenotype (%) [8]: 65%
- Population Mitotic Cells (%) [8]: 53%
- Population Normal (%) [8]: 76%
- Population Pyknosed Nuclei (%) [8]: 21%
- Population Tubulin-Different-Phenotype (%) [8]: 25%
- Total Cell Count [8]: 252
- Population Apoptotic (%) [9]: 19%
- Population Fragmented Nuclei (%) [9]: 11%
- Population Healthy Nuclei (%) [9]: 80%
- Population Hoechst High Intensity Objects (%) [9]: 5%
- Population Membrane Permeable-Phenotype (%) [9]: 0%
- Population Mitochondria Different-Phenotype (%) [9]: 25%
- Population Mitotic Cells (%) [9]: 80%
- Population Normal (%) [9]: 94%
- Population Pyknosed Nuclei (%) [9]: 7%
- Population Tubulin-Different-Phenotype (%) [9]: 14%
- Total Cell Count [9]: 585
- Population Apoptotic (%) [10]: 30%
- Population Fragmented Nuclei (%) [10]: 9%
- Population Healthy Nuclei (%) [10]: 84%
- Population Hoechst High Intensity Objects (%) [10]: 4%
- Population Mitochondria Different-Phenotype (%) [10]: 21%
- Population Mitotic Cells (%) [10]: 69%
- Population Normal (%) [10]: 95%
- Population Pyknosed Nuclei (%) [10]: 6%
- Population Tubulin-Different-Phenotype (%) [10]: 13%
- Total Cell Count [10]: 522
- Population Apoptotic (%) [11]: 48%
- Population Fragmented Nuclei (%) [11]: 8%
- Population Healthy Nuclei (%) [11]: 79%
- Population Hoechst High Intensity Objects (%) [11]: 11%
- Population Membrane Permeable-Phenotype (%) [11]: 0%
- Population Mitochondria Different-Phenotype (%) [11]: 59%
- Population Mitotic Cells (%) [11]: 51%
- Population Normal (%) [11]: 88%
- Population Pyknosed Nuclei (%) [11]: 12%
- Population Tubulin-Different-Phenotype (%) [11]: 43%
- Total Cell Count [11]: 424
- Population Apoptotic (%) [12]: 64%
- Population Fragmented Nuclei (%) [12]: 13%
- Population Healthy Nuclei (%) [12]: 71%
- Population Hoechst High Intensity Objects (%) [12]: 14%
- Population Mitochondria Different-Phenotype (%) [12]: 48%
- Population Mitotic Cells (%) [12]: 35%
- Population Normal (%) [12]: 85%
- Population Pyknosed Nuclei (%) [12]: 14%
- Population Tubulin-Different-Phenotype (%) [12]: 28%
- Total Cell Count [12]: 290

Structure (SMILES): Cc1c(Cc2ccc3ccccc3n2)c2cc(F)ccc2n1CC(=O)O [TIMAPIPRANT]
- Population Apoptotic (%) [1]: 42%
- Population Fragmented Nuclei (%) [1]: 7%
- Population Healthy Nuclei (%) [1]: 80%
- Population Hoechst High Intensity Objects (%) [1]: 10%
- Population Membrane Permeable-Phenotype (%) [1]: 0%
- Population Mitochondria Different-Phenotype (%) [1]: 36%
- Population Mitotic Cells (%) [1]: 57%
- Population Normal (%) [1]: 89%
- Population Pyknosed Nuclei (%) [1]: 11%
- Population Tubulin-Different-Phenotype (%) [1]: 20%
- Total Cell Count [1]: 394
- Population Fragmented Nuclei (%) [2]: 6%
- Population Hoechst High Intensity Objects (%) [2]: 7%
- Population Mitochondria Different-Phenotype (%) [2]: 55%
- Population Normal (%) [2]: 92%
- Population Pyknosed Nuclei (%) [2]: 12%
- Population Tubulin-Different-Phenotype (%) [2]: 16%
- Total Cell Count [2]: 280
- Population Apoptotic (%) [3]: 32%
- Population Fragmented Nuclei (%) [3]: 7%
- Population Healthy Nuclei (%) [3]: 78%
- Population Hoechst High Intensity Objects (%) [3]: 6%
- Population Membrane Permeable-Phenotype (%) [3]: 0%
- Population Mitochondria Different-Phenotype (%) [3]: 55%
- Population Mitotic Cells (%) [3]: 67%
- Population Normal (%) [3]: 93%
- Population Pyknosed Nuclei (%) [3]: 14%
- Population Tubulin-Different-Phenotype (%) [3]: 38%
- Total Cell Count [3]: 434
- Population Apoptotic (%) [4]: 33%
- Population Fragmented Nuclei (%) [4]: 6%
- Population Hoechst High Intensity Objects (%) [4]: 5%
- Population Mitochondria Different-Phenotype (%) [4]: 63%
- Population Mitotic Cells (%) [4]: 66%
- Population Normal (%) [4]: 94%
- Population Pyknosed Nuclei (%) [4]: 15%
- Population Tubulin-Different-Phenotype (%) [4]: 28%
- Total Cell Count [4]: 354
- Population Apoptotic (%) [5]: 31%
- Population Fragmented Nuclei (%) [5]: 10%
- Population Healthy Nuclei (%) [5]: 81%
- Population Hoechst High Intensity Objects (%) [5]: 4%
- Population Membrane Permeable-Phenotype (%) [5]: 1%
- Population Mitochondria Different-Phenotype (%) [5]: 20%
- Population Mitotic Cells (%) [5]: 68%
- Population Normal (%) [5]: 95%
- Population Pyknosed Nuclei (%) [5]: 8%
- Population Tubulin-Different-Phenotype (%) [5]: 15%
- Total Cell Count [5]: 516
- Population Apoptotic (%) [6]: 53%
- Population Fragmented Nuclei (%) [6]: 7%
- Population Healthy Nuclei (%) [6]: 83%
- Population Hoechst High Intensity Objects (%) [6]: 5%
- Population Membrane Permeable-Phenotype (%) [6]: 0%
- Population Mitochondria Different-Phenotype (%) [6]: 38%
- Population Mitotic Cells (%) [6]: 46%
- Population Normal (%) [6]: 94%
- Total Cell Count [6]: 381
- Population Apoptotic (%) [7]: 32%
- Population Fragmented Nuclei (%) [7]: 7%
- Population Healthy Nuclei (%) [7]: 78%
- Population Hoechst High Intensity Objects (%) [7]: 4%
- Population Membrane Permeable-Phenotype (%) [7]: 0%
- Population Mitochondria Different-Phenotype (%) [7]: 31%
- Population Mitotic Cells (%) [7]: 67%
- Population Normal (%) [7]: 95%
- Population Pyknosed Nuclei (%) [7]: 13%
- Population Tubulin-Different-Phenotype (%) [7]: 28%
- Total Cell Count [7]: 560
- Population Apoptotic (%) [8]: 37%
- Population Fragmented Nuclei (%) [8]: 12%
- Population Healthy Nuclei (%) [8]: 77%
- Population Hoechst High Intensity Objects (%) [8]: 5%
- Population Mitochondria Different-Phenotype (%) [8]: 44%
- Population Mitotic Cells (%) [8]: 62%
- Population Normal (%) [8]: 94%
- Population Pyknosed Nuclei (%) [8]: 10%
- Population Tubulin-Different-Phenotype (%) [8]: 20%
- Total Cell Count [8]: 475
- Population Apoptotic (%) [9]: 26%
- Population Fragmented Nuclei (%) [9]: 13%
- Population Healthy Nuclei (%) [9]: 78%
- Population Hoechst High Intensity Objects (%) [9]: 2%
- Population Membrane Permeable-Phenotype (%) [9]: 1%
- Population Mitochondria Different-Phenotype (%) [9]: 9%
- Population Mitotic Cells (%) [9]: 73%
- Population Normal (%) [9]: 97%
- Population Pyknosed Nuclei (%) [9]: 8%
- Population Tubulin-Different-Phenotype (%) [9]: 6%
- Total Cell Count [9]: 799
- Population Apoptotic (%) [10]: 17%
- Population Fragmented Nuclei (%) [10]: 15%
- Population Healthy Nuclei (%) [10]: 76%
- Population Hoechst High Intensity Objects (%) [10]: 3%
- Population Membrane Permeable-Phenotype (%) [10]: 0%
- Population Mitochondria Different-Phenotype (%) [10]: 25%
- Population Mitotic Cells (%) [10]: 82%
- Population Normal (%) [10]: 96%
- Population Tubulin-Different-Phenotype (%) [10]: 12%
- Total Cell Count [10]: 566
- Population Apoptotic (%) [11]: 33%
- Population Fragmented Nuclei (%) [11]: 10%
- Population Healthy Nuclei (%) [11]: 79%
- Population Hoechst High Intensity Objects (%) [11]: 4%
- Population Membrane Permeable-Phenotype (%) [11]: 1%
- Population Mitochondria Different-Phenotype (%) [11]: 24%
- Population Mitotic Cells (%) [11]: 66%
- Population Normal (%) [11]: 95%
- Population Pyknosed Nuclei (%) [11]: 9%
- Population Tubulin-Different-Phenotype (%) [11]: 17%
- Total Cell Count [11]: 752
- Population Apoptotic (%) [12]: 36%
- Population Fragmented Nuclei (%) [12]: 14%
- Population Healthy Nuclei (%) [12]: 78%
- Population Membrane Permeable-Phenotype (%) [12]: 0%
- Population Mitochondria Different-Phenotype (%) [12]: 33%
- Population Mitotic Cells (%) [12]: 63%
- Population Pyknosed Nuclei (%) [12]: 6%
- Population Tubulin-Different-Phenotype (%) [12]: 16%
- Total Cell Count [12]: 630
